According to ChEMBL document CHEMBL1240354, “Efficacy of posaconazole against three clinical Aspergillus fumigatus isolates with mutations in the cyp51A gene” (Antimicrob Agents Chemother, 2010):
Values after ≈ are worked out from the molar mass of the structure shown.

What was measured:
Format in all cases: functional
Aspergillus fumigatus [1] = test: Antifungal activity against Aspergillus fumigatus isolate V52-35 harboring TR L98H mutation in Cyp51A protein by broth microdilution method
Method in brief: (§1)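 Broth microdilution followed CLSI M38A. Isolates were stored in 10% glycerol broth at −80°C and revived on Sabouraud dextrose agar with 0.02% chloramphenicol for 5 to 7 days at 35°C before testing.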

Aspergillus fumigatus [2] = test: Antifungal activity against Aspergillus fumigatus isolate V28-77 harboring M220I mutation in Cyp51A protein by broth microdilution method; method in brief: as §1
Aspergillus fumigatus [3] = test: Antifungal activity against Aspergillus fumigatus isolate V59-73 harboring G54W mutation in Cyp51A protein by broth microdilution method; method in brief: as §1
Aspergillus fumigatus [4] = test: Antifungal activity against Aspergillus fumigatus isolate AZN 8196 harboring wild type Cyp51A protein by broth microdilution method; method in brief: as §1

For `C[C@@H]1[C@H](O)[C@@H](C)/C=C/C=C/C=C/C=C/C=C/C=C/C=C/[C@H](O[C@@H]2O[C@H](C)[C@@H](O)[C@H](N)[C@@H]2O)C[C@@H]2O[C@](O)(C[C@@H](O)C[C@@H](O)[C@H](O)CC[C@@H](O)C[C@@H](O)CC(=O)O[C@H]1C)C[C@H](O)[C@H]2C(=O)O` [AMPHOTERICIN B], the MIC (Aspergillus fumigatus [1]) was 0.5 µg/mL (≈ 0.541 µM), the MIC (Aspergillus fumigatus [2]) was 0.5 µg/mL (≈ 0.541 µM) and the MIC (Aspergillus fumigatus [3]) was 0.5 µg/mL (≈ 0.541 µM). It also gave an MIC (Aspergillus fumigatus [4]) of 0.5 µg/mL (≈ 0.541 µM).
`CC[C@H](C)C[C@H](C)CCCCCCCCC(=O)N[C@H]1C[C@@H](O)[C@@H](NCCN)NC(=O)[C@@H]2[C@@H](O)CCN2C(=O)[C@H]([C@H](O)CCN)NC(=O)[C@H]([C@H](O)[C@@H](O)c2ccc(O)cc2)NC(=O)[C@@H]2C[C@@H](O)CN2C(=O)[C@H]([C@@H](C)O)NC1=O` [CASPOFUNGIN] was tested, and the minimal effective concentration (Aspergillus fumigatus [1]; read-out: MEC) was 0.25 µg/mL, the minimal effective concentration (Aspergillus fumigatus [2]; read-out: MEC) was 0.25 µg/mL and the minimal effective concentration (Aspergillus fumigatus [3]; read-out: MEC) was 0.25 µg/mL. For the same compound, the minimal effective concentration (Aspergillus fumigatus [4]; read-out: MEC) was 0.25 µg/mL.
